Converted amounts (≈) assume the structure as drawn.
Tests used:
[1] = system: Klebsiella pneumoniae; assay: Antimicrobial activity against ciprofloxacin-resistant Klebsiella pneumoniae isolate 772 harboring GyrA Ser83Ile mutant gene by agar dilution method; type: functional
[2] = system: Klebsiella pneumoniae; assay: Antimicrobial activity against ciprofloxacin-resistant Klebsiella pneumoniae isolate 103 harboring GyrA Ser83Leu, Asp78Asn, Ala171Ser and Val198Ile mutant gene by agar dilution method; type: functional
[3] = system: Klebsiella pneumoniae; assay: Antimicrobial activity against ciprofloxacin-susceptible Klebsiella pneumoniae isolate 838 harboring GyrA Ser83Tyr, Ala171Ser, Leu187Ile and Val198Ile mutant gene by agar dilution method; type: functional
[4] = system: Klebsiella pneumoniae; assay: Antimicrobial activity against ciprofloxacin-resistant Klebsiella pneumoniae isolate 827 harboring GyrA Ser83Ile mutant gene by agar dilution method; type: functional
[5] = system: Klebsiella pneumoniae; assay: Antimicrobial activity against ciprofloxacin-susceptible Klebsiella pneumoniae isolate 49 harboring GyrA Asp87Asn, Arg154Ser and Ala171Ser mutant gene by agar dilution method; type: functional
[6] = system: Klebsiella pneumoniae; assay: Antimicrobial activity against ciprofloxacin-resistant Klebsiella pneumoniae isolate 828 harboring GyrA Ser83Ile and Gly177Arg mutant gene by agar dilution method; type: functional
[7] = system: Klebsiella pneumoniae; assay: Antimicrobial activity against ciprofloxacin-resistant Klebsiella pneumoniae isolate 779 harboring GyrA Ser83Leu, Asp78Asn, Ala171Ser and Val198Ile mutant gene by agar dilution method; type: functional
[8] = system: Klebsiella pneumoniae; assay: Antimicrobial activity against ciprofloxacin-susceptible Klebsiella pneumoniae isolate 212 harboring GyrA Ala171Ser, Leu187Ile and Val198Ile mutant gene by agar dilution method; type: functional
[9] = system: Klebsiella pneumoniae; assay: Antimicrobial activity against ciprofloxacin-resistant Klebsiella pneumoniae isolate 836 by agar dilution method; type: functional
[10] = system: Klebsiella pneumoniae; assay: Antimicrobial activity against ciprofloxacin-susceptible Klebsiella pneumoniae isolate 724 harboring GyrA Ser83Ile mutant gene by agar dilution method; type: functional
[11] = system: Klebsiella pneumoniae; assay: microbe, parasite or virus in culture; conditions: isolate 3
[12] = system: Klebsiella pneumoniae; assay: microbe, parasite or virus in culture; conditions: isolate 19
[13] = system: Klebsiella pneumoniae; assay: microbe, parasite or virus in culture; conditions: isolate 16
[14] = system: Klebsiella pneumoniae; assay: Antimicrobial activity against ciprofloxacin-susceptible Klebsiella pneumoniae isolate 182 harboring GyrA Ser83Thr and Ala171Ser mutant gene by agar dilution method; type: functional
[15] = system: Klebsiella pneumoniae; assay: Antimicrobial activity against ciprofloxacin-resistant Klebsiella pneumoniae isolate 27 harboring GyrA Ser83Leu, Asp78Asn, Ala171Ser and Val198Ile mutant gene by agar dilution method; type: functional
[16] = system: Klebsiella pneumoniae; assay: Antimicrobial activity against ciprofloxacin-susceptible Klebsiella pneumoniae isolate 577 by agar dilution method; type: functional
Summary of the method: (§1)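 MIC read by agar dilution on Mueller-Hinton agar following CLSI (formerly NCCLS) recommendations. K. pneumoniae isolates were identified with the API 20E system and confirmed as nonduplicated by randomly amplified polymorphic DNA analysis.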

[17] = system: Klebsiella pneumoniae; assay: Antimicrobial activity against ciprofloxacin-susceptible Klebsiella pneumoniae isolate 737 harboring GyrA Ser83Leu and Val198Ile mutant gene by agar dilution method; type: functional
[18] = system: Klebsiella pneumoniae; assay: Antimicrobial activity against ciprofloxacin-susceptible Klebsiella pneumoniae isolate 738 by agar dilution method; type: functional; summary of the method: as §1
[19] = system: Klebsiella pneumoniae; assay: microbe, parasite or virus in culture; conditions: isolate 24
[20] = system: Klebsiella pneumoniae; assay: Antimicrobial activity against ciprofloxacin-resistant Klebsiella pneumoniae isolate 719 harboring GyrA Ser83Leu, Asp78Asn, Ala171Ser and Val198Ile mutant gene by agar dilution method; type: functional
[21] = system: Klebsiella pneumoniae; assay: Antimicrobial activity against ciprofloxacin-susceptible Klebsiella pneumoniae isolate 685 harboring GyrA Ala171Ser, Leu187Ile and Val198Ile mutant gene by agar dilution method; type: functional
[22] = system: Klebsiella pneumoniae; assay: Antimicrobial activity against ciprofloxacin-resistant Klebsiella pneumoniae isolate 234 harboring GyrA Ser83Leu, Asp78Asn, Ala171Ser and Val198Ile mutant gene by agar dilution method; type: functional
[23] = system: Klebsiella pneumoniae; assay: Antimicrobial activity against ciprofloxacin-resistant Klebsiella pneumoniae isolate 663 harboring GyrA Ser83Leu, Asp78Asn, Ala171Ser and Val198Ile mutant gene by agar dilution method; type: functional
[24] = system: Klebsiella pneumoniae; assay: Antimicrobial activity against ciprofloxacin-resistant Klebsiella pneumoniae isolate 3 harboring GyrA Ser83Leu, Asp78Asn, Ala171Ser and Val198Ile mutant gene by agar dilution method; type: functional
[25] = system: Klebsiella pneumoniae; assay: Antimicrobial activity against ciprofloxacin-susceptible Klebsiella pneumoniae isolate 760 by agar dilution method; type: functional
[26] = system: Klebsiella pneumoniae; assay: microbe, parasite or virus in culture; conditions: isolate 29
[27] = system: Klebsiella pneumoniae; assay: Antimicrobial activity against ciprofloxacin-susceptible Klebsiella pneumoniae isolate 840 harboring GyrA Ala171Ser, Leu187Ile and Val198Ile mutant gene by agar dilution method; type: functional
[28] = system: Klebsiella pneumoniae; assay: Antimicrobial activity against ciprofloxacin-resistant Klebsiella pneumoniae isolate 94 harboring GyrA Ser83Leu, Asp78Asn, Ala171Ser and Val198Ile mutant gene by agar dilution method; type: functional
[29] = system: Klebsiella pneumoniae; assay: Antimicrobial activity against ciprofloxacin-resistant Klebsiella pneumoniae isolate 721 harboring GyrA Ala171Ser, Leu187Ile and Val198Ile mutant gene by agar dilution method; type: functional
[30] = system: Klebsiella pneumoniae; assay: Antimicrobial activity against ciprofloxacin-resistant Klebsiella pneumoniae isolate 149 harboring GyrA Ser83Leu, Asp78Asn, Ala171Ser and Val198Ile mutant gene by agar dilution method; type: functional
[31] = system: Klebsiella pneumoniae; assay: Antimicrobial activity against ciprofloxacin-resistant Klebsiella pneumoniae isolate 863 harboring GyrA Ser83Leu, Asp78Asn, Ala171Ser and Val198Ile mutant gene by agar dilution method; type: functional
[32] = system: Klebsiella pneumoniae; assay: Antimicrobial activity against ciprofloxacin-intermediate resistant Klebsiella pneumoniae isolate 21 by agar dilution method; type: functional
[33] = system: Klebsiella pneumoniae; assay: Antimicrobial activity against ciprofloxacin-resistant Klebsiella pneumoniae isolate 95 harboring GyrA Ser83Leu, Asp78Asn, Ala171Ser and Val198Ile mutant gene by agar dilution method; type: functional
[34] = system: Klebsiella pneumoniae; assay: Antimicrobial activity against ciprofloxacin-susceptible Klebsiella pneumoniae isolate 517 harboring GyrA Ala171Ser, Leu187Ile and Val198Ile mutant gene by agar dilution method; type: functional
[35] = system: Klebsiella pneumoniae; assay: Antimicrobial activity against ciprofloxacin-resistant Klebsiella pneumoniae isolate 205 harboring GyrA Ser83Leu, Asp78Asn, Ala171Ser and Val198Ile mutant gene by agar dilution method; type: functional
[36] = system: Klebsiella pneumoniae; assay: Antimicrobial activity against ciprofloxacin-resistant Klebsiella pneumoniae isolate 769 harboring GyrA Ser83Ile and Gly177Arg mutant gene by agar dilution method; type: functional
[37] = system: Klebsiella pneumoniae; assay: Antimicrobial activity against ciprofloxacin-intermediate resistant Klebsiella pneumoniae isolate 753 harboring GyrA Ser83Ile mutant gene by agar dilution method; type: functional
[38] = system: Klebsiella pneumoniae; assay: Antimicrobial activity against ciprofloxacin-intermediate resistant Klebsiella pneumoniae isolate 715 by agar dilution method; type: functional

Compound	MIC [1] [µg/mL]	MIC [2] [µg/mL]	MIC [3] [µg/mL]	MIC [4] [µg/mL]	MIC [5] [µg/mL]	MIC [6] [µg/mL]	MIC [7] [µg/mL]	MIC [8] [µg/mL]	MIC [9] [µg/mL]	MIC [10] [µg/mL]	MIC [14] [µg/mL]	MIC [15] [µg/mL]	MIC [16] [µg/mL]	MIC [17] [µg/mL]	MIC [18] [µg/mL]	MIC [20] [µg/mL]	MIC [21] [µg/mL]	MIC [22] [µg/mL]	MIC [23] [µg/mL]	MIC [24] [µg/mL]	further results
O=C(O)c1cn(C2CC2)c2cc(N3CCNCC3)c(F)cc2c1=O [CIPROFLOXACIN]	32 (≈ 96.6 µM)	64 (≈ 193 µM)	1 (≈ 3.02 µM)	32 (≈ 96.6 µM)	0.5 (≈ 1.51 µM)	32 (≈ 96.6 µM)	32 (≈ 96.6 µM)	< 0.0312	4 (≈ 12.1 µM)	< 0.0312	< 0.0312	8 (≈ 24.1 µM)	0.125 (≈ 0.377 µM)	< 0.0312	1 (≈ 3.02 µM)	8 (≈ 24.1 µM)	0.125 (≈ 0.377 µM)	16 (≈ 48.3 µM)	64 (≈ 193 µM)	16 (≈ 48.3 µM)	MIC [11]: 16 µg/mL (≈ 48.3 µM); MIC [12]: 8 µg/mL (≈ 24.1 µM); MIC [13]: 4 µg/mL (≈ 12.1 µM); MIC [19]: 32 µg/mL (≈ 96.6 µM); MIC [25]: < 0.0312 µg/mL; MIC [26]: 16 µg/mL (≈ 48.3 µM); MIC [27]: 1 µg/mL (≈ 3.02 µM); MIC [28]: 32 µg/mL (≈ 96.6 µM); MIC [29]: 8 µg/mL (≈ 24.1 µM); MIC [30]: 64 µg/mL (≈ 193 µM); MIC [31]: 128 µg/mL (≈ 386 µM); MIC [32]: 2 µg/mL (≈ 6.04 µM); MIC [33]: 128 µg/mL (≈ 386 µM); MIC [34]: < 0.0312 µg/mL; MIC [35]: 4 µg/mL (≈ 12.1 µM); MIC [36]: 32 µg/mL (≈ 96.6 µM); MIC [37]: 2 µg/mL (≈ 6.04 µM); MIC [38]: 2 µg/mL (≈ 6.04 µM)
CCn1cc(C(=O)O)c(=O)c2ccc(C)nc21 [NALIDIXIC ACID]	> 512	> 512	256 (≈ 1100 µM)	> 512	> 512	> 512	> 512	16 (≈ 68.9 µM)	> 512	8 (≈ 34.4 µM)	4 (≈ 17.2 µM)	> 512	4 (≈ 17.2 µM)	8 (≈ 34.4 µM)	8 (≈ 34.4 µM)	> 512	> 512	> 512	> 512	> 512	MIC [25]: 4 µg/mL (≈ 17.2 µM); MIC [27]: 16 µg/mL (≈ 68.9 µM); MIC [28]: > 512 µg/mL; MIC [29]: > 512 µg/mL; MIC [30]: > 512 µg/mL; MIC [31]: > 512 µg/mL; MIC [32]: 16 µg/mL (≈ 68.9 µM); MIC [33]: > 512 µg/mL; MIC [34]: 8 µg/mL (≈ 34.4 µM); MIC [35]: > 512 µg/mL; MIC [36]: > 512 µg/mL; MIC [37]: > 512 µg/mL; MIC [38]: 16 µg/mL (≈ 68.9 µM)

— ChEMBL document CHEMBL1275459 (2008)
